# Bioassay records (PubChem BioAssay)
# FXIIa inh 1536: blocks human coagulation factor XIIa protease activity; P00748; purified FXIIa, Boc-QGR-AMC fluorogenic substrate, 2 h; inhibition, % at 5 µM; 0.3% of 220,000 active; AID 800; in the data active means inhibition above about 40%;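 further: 0% = enzyme with no compound and 100% = blank without enzyme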
# FXIa inh: factor XIa (human) inhibition; inhibition, % at 5 µM; AID 798; P03951; purified FXIa, Boc-Glu-Ala-Arg-AMC fluorogenic substrate; 0.14% of 220,000 active;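 active means inhibition of at least 40%; inactive means inhibition below 40%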;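 further: fluorescence of freed AMC excited at 355 nm; 0% = enzyme without compound and 100% = no enzyme blank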
# EP2 mod: EP2 receptor (human) modulation; EP2-expressing cells, cAMP HTRF FRET, PGE2 co-stimulation; induction, % at 25 µM; 0.83% of 260,000 active;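 active means compounds whose cAMP rise, as percent of the full-agonist control response, exceeds 60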;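 further: rat C6 glioma line stably carrying human EP2 under a CMV promoter; the protocol text gives 20 µM as final concentration; 100% = response of wells given 1 µM PGE2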
# Target sequence (P43116 whole entry, looked up): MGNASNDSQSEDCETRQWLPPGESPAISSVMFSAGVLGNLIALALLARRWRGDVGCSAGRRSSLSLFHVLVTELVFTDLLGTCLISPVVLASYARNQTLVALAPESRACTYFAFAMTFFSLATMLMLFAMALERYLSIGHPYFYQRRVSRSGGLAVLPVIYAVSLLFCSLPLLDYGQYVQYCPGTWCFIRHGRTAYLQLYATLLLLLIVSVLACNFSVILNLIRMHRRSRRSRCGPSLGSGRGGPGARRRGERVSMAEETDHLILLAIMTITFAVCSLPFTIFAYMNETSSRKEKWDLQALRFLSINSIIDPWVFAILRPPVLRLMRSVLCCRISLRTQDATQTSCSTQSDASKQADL
# EP2 antag: blocks the human prostaglandin E2 receptor EP2; inhibition, % at 25 µM; AID 1422; 0.52% of 260,000 active; C6 glioma cells expressing human EP2, cAMP TR-FRET; cells stimulated with saturating PGE2; P43116;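 active means percent inhibition above 40 after rounding to a whole number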;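 further: rat C6 glioma host cells with rolipram phosphodiesterase inhibitor present; the protocol text gives 20 µM as final concentration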
# KLK5 inh: inhibitors of human kallikrein 5; Q9Y337; recombinant hK5, fluorogenic AMC substrate cleavage; inhibition, % at 5 µM; 0.59% of 210,000 active;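 active means inhibition of 40% or more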;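 further: 0% = enzyme controls without compound and 100% = no-enzyme blanks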
# Target sequence (Q9Y337 67-293 limits assumed): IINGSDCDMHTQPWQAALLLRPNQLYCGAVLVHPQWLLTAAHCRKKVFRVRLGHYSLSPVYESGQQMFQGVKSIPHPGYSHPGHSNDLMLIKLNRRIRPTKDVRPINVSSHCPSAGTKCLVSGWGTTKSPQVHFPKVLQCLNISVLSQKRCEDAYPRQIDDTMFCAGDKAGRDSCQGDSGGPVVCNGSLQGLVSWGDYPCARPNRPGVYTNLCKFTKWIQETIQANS
# thrombin 1536: thrombin (human) inhibition. P00734. alpha-thrombin, Boc-VPR-AMC fluorogenic substrate cleavage. inhibition, % at 5 µM. 0.26% of 220,000 active. AID 1046;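 active means inhibition at or above 40%; inactive means inhibition below 40%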;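 further: 0% = enzyme with no compound and 100% = wells without enzyme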
#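 System: Human alpha-thrombin protein | Medium: pH 7.5 Tris (50 mM) with NaCl 150 mM, Tween 20 0.05% | Times: Enzyme reaction carried out at room temperature | Detection: AMC fluorescence, 355/460 nm | Evaluation: Percent inhibition scaled between no-compound controls and no-enzyme blanks | Benchmarks: Enzyme without compound as high, wells lacking enzyme as low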
# * = called active by the depositor; nt = no result given; ! = not active in a repeat. A selection: hits, their analogues and other compounds. The true share with any hit is near 2.1%.
SMILES,FXIIa inh 1536,FXIa inh,EP2 mod,EP2 antag,KLK5 inh,thrombin 1536
CCCN(Cc1cc2cc(OC)ccc2[nH]c1=O)C(=O)c1ccccc1C,nt,nt,-29.4,14.8,nt,nt
CCCC(c1nnnn1C(C)(C)C)N(Cc1cc2c(C)cc(C)cc2[nH]c1=O)C1CCCCC1 (stereo unspecified),nt,nt,-15.8,11.2,nt,nt
Cc1cc2cc(CN(CCO)C(c3nnnn3C(C)(C)C)C(C)C)c(=O)[nH]c2cc1C (stereo unspecified),nt,nt,-8.3,11.4,nt,nt
CCOc1ccc(/C=C/C(=O)NCC2CCCO2)cc1OC (stereo unspecified),nt,nt,-43.1,21.8,nt,nt
Cc1cc(NC(=O)CCN2C(=O)/C(=C/c3ccccc3F)SC2=S)no1,95.3*,2.1,-5.1,1.7,-0.8,-8.2
Cc1ccccc1S(=O)(=O)Nc1nc2ccccc2nc1N1CCc2ccccc2C1,-4.3,-1.3,60.6*,12.5,-10.8,-7.8
CN1c2cccc3cccc(c23)N(C)C1c1cccs1,5.9,-13.4,64.4*,4.7,7.8,-2.9
COC(=O)c1cn(C(=O)/C=C/c2ccc(OC)c(OC)c2)c2ccccc12,5.1,-0.3,-42.5,42.6*,-0.8,-1.5
COc1ccc(OC)c(NC(=O)CC2C(=O)NCCN2C(=O)Nc2cccc(Cl)c2)c1 (stereo unspecified),45.3*,10.3,-12.1,10.5,30.8,23.2
Cc1ccc(N2C(=S)NC3c4ccccc4OC2(C)C3C(=O)N(C)C)cc1 (stereo unspecified),15.3,-0.1,9.4,10.4,5.2,44.4*
CSc1nnc(C2CC(O)CN2)n1C (stereo unspecified),nt,nt,14.6,6.5,nt,nt
O=C(Nc1ccccc1O)c1ccc(Br)o1,nt,nt,-57.2,6.8,nt,nt
O=C(Nc1cccc2ccccc12)N1CCCCC1,nt,nt,13.7,16.1,nt,nt
CCOC(=O)c1c(-c2ccc(OCC)cc2)csc1NC(C)=O,nt,nt,64.3*,8.2,nt,nt
N=C1/C(=C\c2ccc(OC(=O)c3ccco3)cc2)C(=O)N=C2SC=NN12,30.2,33.6,-33.0,3.1,57.8*,20.9
COc1cccc(-c2nc(N3CCC(C)CC3)c3ccccc3n2)c1O,8.5,-1.5,55.5,19.2,-12.6,1.7
CCOc1nc(-c2ccccc2Cl)nc2ccccc12,6.1,0.2,27.9,6.5,-0.6,-7.9
CC1=NOC(=O)/C1=C/c1ccc2c(c1)OCO2,-1.4,2.0,-66.2,61.2*,-0.1,-13.5
COCC(=O)Nc1ccccc1-c1ccccc1,29.6,45.0*,15.4,9.3,13.0,33.7
C=C(C)Cn1c(=O)c(NC(=O)c2ccccc2)c2n(c1=S)CCC2,19.7,15.9,32.3,31.7,41.2*,25.3
CCOC(=O)c1c(-c2ccc(C)cc2)csc1NC(=O)CC,nt,nt,78.2*,5.9,nt,nt
O=C(O)c1ccccc1-c1ccccc1C(=O)Nc1ccc2c(c1)Cc1ccccc1-2,nt,nt,31.0,38.7,nt,nt
COc1ccc2c(c1OC)C(=O)O[C@H]2[C@H]1c2c(cc3c(c2OC)OCO3)CCN1C,nt,nt,67.9*,9.7,nt,nt
Fc1cccc2sc(N3CCCCC3)nc12,17.0,-22.9,9.2,5.0,-23.0,2.9
O=C(c1cc2ccccc2[nH]1)N1CCOCC1,18.0,8.8,13.4,3.9,28.6,48.1*
SMILES,FXIIa inh 1536,FXIa inh,EP2 mod,EP2 antag,KLK5 inh,thrombin 1536
Cc1cc(C)c2c(C)nn(-c3ccccc3)c2n1,13.0,4.1,36.3,11.4,-18.9,3.8
COc1ccccc1/C=c1\sc2nc(-c3ccco3)nn2c1=O,11.9,3.6,22.1,6.8,-5.8,1.3
Nc1ccc2c(c1)C(=O)C(=O)c1ccccc1-2,17.8,16.8,7.1,29.6,-22.9,-5.2
Cc1ccc(S(=O)(=O)C/N=C(/NC(=S)N(c2ccccc2)c2ccccc2)c2ccccc2)cc1,7.3,2.3,61.3*,0.8,1.9,-0.7
CCN(CC)C(=O)Cn1cc(C(=O)C(=O)NCc2cccs2)c2ccccc21,11.3,0.2,4.8,12.4,4.3,0.2
O=C(CNCC1CCCO1)N1CCCc2ccccc21 (stereo unspecified),8.6,6.4,-1.8,9.3,51.8*,15.2
O=C(NCc1ccco1)c1c2c(nc3ccccc13)CCC2,47.6*,25.8,-0.1,nt,13.8,1.1
FC(F)(F)c1cc(-c2ccccc2)nc(-n2cc(Cl)cn2)n1,4.2,1.5,59.4,10.3,3.4,-19.5
O=C(/C=C/c1ccccc1)O[C@H]1C[C@@H](O)[C@]2(O)C=CO[C@@H](O[C@@H]3O[C@H](CO)[C@@H](O)[C@H](O)[C@H]3O)[C@H]12,nt,nt,19.6,12.2,nt,nt
Nc1ccccc1SCC(=O)N1c2ccccc2Sc2ccc(C(F)(F)F)cc21,nt,nt,88.4*,5.3,nt,nt
COC(=O)c1ccc(-c2ccco2)n1Cc1cc(C)ccc1C,28.0,16.4,62.3*,5.9,-0.2,5.3
COCCCN1C(=O)C(O)=C(C(=O)c2ccc(C)o2)C1c1ccc(OC)c(OC)c1 (stereo unspecified),nt,nt,-3.2,14.7,nt,nt
Cc1ccccc1C(=O)NNC(=S)NC(=O)COc1ccccc1,27.4,18.1,-43.5,13.9,-176.2,-0.2
O=C1CN(C(=O)COc2ccc(F)cc2Cl)c2ccccc2N1,12.4,-3.8,-11.8,2.0,54.1*,14.0
C=CCn1c(SCc2ccc(F)cc2)nc2c1c(=O)n(C)c(=O)n2C,nt,nt,5.7,8.0,nt,nt
Cc1ccc(-c2ccc(S(=O)(=O)N3CCN(C)CC3)cc2)cc1,10.4,4.2,-3.5,-0.7,-12.3,3.8
Cc1ccc2nc(-c3ccccc3)c(-c3ccccc3)nc2c1,7.8,-8.4,61.1*,7.6,-2.0,-7.2
C[C@@H]1CN(Cc2ccco2)[C@H](C)CN1CC(=O)Nc1ccc(-n2cnnn2)cc1,nt,nt,-41.8,4.5,nt,nt
COc1ccc(C(=O)NC(=S)Nc2ccc(S(=O)(=O)Nc3nc(C)cc(C)n3)cc2)cc1,nt,nt,-98.4,69.8*,nt,nt
CCN(Cc1ccccc1)C(c1cc2cc(OC)ccc2[nH]c1=O)c1nnnn1C(C)(C)C (stereo unspecified),nt,nt,-32.5,5.4,nt,nt
CCN(CC)Cc1ccccc1Sc1ccccc1,4.5,7.7,10.6,8.1,43.7*,44.3*
CC(=O)[C@@]1(O)CC[C@H]2[C@@H]3CCC4=CC(=O)CC[C@]4(C)[C@H]3[C@@H](O)C[C@@]21C,13.8,10.4,-2.8,9.8,-10.8,-2.6
COc1ccc2c(c1)NC1(CCN(C(=O)c3sc(C)nc3C)CC1)c1cccn1-2,nt,nt,-45.0,nt,nt,nt
CCCCc1[nH]c(=O)c(C#N)c2c1CCCC2,49.4*,34.1,31.4,2.1,-6.0,3.1
C(CCc1nnc2c(n1)CCCC2)Cc1nnc2c(n1)CCCC2,nt,nt,10.4,45.2*,nt,nt
CCOC(=O)c1c(-c2ccc(CC)cc2)csc1N,nt,nt,93.8*,9.3,nt,nt
Cc1nn(C)c(C)c1S(=O)(=O)N(CC(=O)Nc1ccc2c(c1)OCO2)c1ccc(C(C)C)cc1,2.3,0.0,-7.3,12.5,10.5,3.4
